In ChEMBL document CHEMBL4052614, “Novel 3',5'-diprenylated chalcones inhibited the proliferation of cancer cells in vitro by inducing cell apoptosis and arresting cell cycle phase” (Eur J Med Chem, 2017):
Active and inactive are the calls of the source. No cut-off for these calls is given here.

Columns and labels:
[1] = test system: HEL; assay: Growth inhibition of HEL cells at 5 umol/L after 48 hrs by MTT assay relative to control; type: functional; conditions: Homo sapiens; for inhibition of growth at 5 µM: read-out: GI
Outline: (§1)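 Cells kept in DMEM/10% FBS at 37 °C, 5% CO2, seeded at 4×10^3–8×10^3 cells/well, 24 h attachment, then 48 h with compound at 5 µmol/L. MTT (5 mg/mL solution) added for 4 h at 37 °C, formazan taken up in DMSO, A490 read. Percent inhibition as mean ± SD of three independent experiments. Doxorubicin as positive control.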

[2] = test system: MDA-MB-231; assay: Growth inhibition of human MDA-MB-231 cells at 5 umol/L after 48 hrs by MTT assay relative to control; type: functional; conditions: for inhibition of growth at 5 µM: MDA-MB-231, 48 h, read-out: GI; outline: as §1
[3] = test system: K562; assay: Growth inhibition of human K562 cells at 5 umol/L after 48 hrs by MTT assay relative to control; type: functional; conditions: for inhibition of growth at 5 µM: K562, 48 h, read-out: GI; outline: as §1
[4] = test system: PC-3; assay: Growth inhibition of human PC3 cells at 5 umol/L after 48 hrs by MTT assay relative to control; type: functional; conditions: PC-3, 48 h, read-out: GI; outline: as §1
[5] = test system: PC-3; assay: Cytotoxicity against human PC3 cells after 48 hrs by MTT assay; type: functional, cell-based; conditions: PC-3, 48 h
Outline: (§2)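 Cells kept in DMEM/10% FBS at 37 °C, 5% CO2, seeded at 4×10^3–8×10^3 cells/well and left 24 h to adhere. Exposed 48 h to a range of concentrations. MTT (5 mg/mL solution) added for 4 h at 37 °C, formazan dissolved in DMSO, absorbance read at 490 nm. IC50 derived from concentration–inhibition relation. Doxorubicin as positive control.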

[6] = test system: K562; assay: Cytotoxicity against human K562 cells after 48 hrs by MTT assay; type: functional, cell-based; conditions: K562, 48 h; outline: as §2
[7] = test system: HEL; assay: Cytotoxicity against HEL cells after 48 hrs by MTT assay; type: functional, cell-based; conditions: Homo sapiens; outline: as §2

Compound | growth inhibition (GI) [1] | growth inhibition (GI) [2] | growth inhibition (GI) [3] | inhibition of growth at 5 µM [4] | inhibition of growth at 5 µM [2] | inhibition of growth at 5 µM [1] | inhibition of growth at 5 µM [3] | IC50 [5] | IC50 [6] | IC50 [7]
CCOc1cc(/C=C/C(=O)c2cc(CC=C(C)C)c(OC)c(CC=C(C)C)c2O)ccc1OC(=O)c1ccc(Cl)s1 | inactive | inactive | inactive | 34.3% |  |  |  |  |  | 
COc1c(CC=C(C)C)cc(C(=O)/C=C/c2ccc(N(C)C)cc2)c(O)c1CC=C(C)C | inactive |  | inactive | 11.6% | 21.5% |  |  |  |  | 
COc1ccc(/C=C/C(=O)c2cc(CC=C(C)C)c(OC)c(CC=C(C)C)c2O)cc1 |  |  |  | 24.6% | 14.5% | 29.5% | 32% |  |  | 
COc1cccc2c1C(=O)c1c(O)c3c(c(O)c1C2=O)C[C@@](O)(C(=O)CO)C[C@@H]3O[C@H]1C[C@H](N)[C@H](O)[C@H](C)O1 [DOXORUBICIN] |  |  |  | 89.7% | 87.1% | 89.2% | 90.6% | 2630 nM | 2410 nM | 2130 nM
COc1cc(/C=C/C(=O)c2cc(CC=C(C)C)c(OC)c(CC=C(C)C)c2O)ccc1OC(=O)c1ccc(C)s1 | inactive |  |  | 19.2% | 19.6% |  | 6.3% |  |  | 
COc1cc(/C=C/C(=O)c2cc(CC=C(C)C)c(OC)c(CC=C(C)C)c2O)ccc1O |  |  | inactive | 26% | 19.3% | 22.2% |  |  |  | 
CCOc1cc(/C=C/C(=O)c2cc(CC=C(C)C)c(OC)c(CC=C(C)C)c2O)ccc1OC(=O)c1cccs1 |  |  | inactive | 21.4% | 7.4% | 4% |  |  |  | 
CCOc1cc(/C=C/C(=O)c2cc(CC=C(C)C)c(OC)c(CC=C(C)C)c2O)ccc1OC(=O)c1ccco1 | inactive | inactive | inactive | 12.7% |  |  |  |  |  | 
COc1c(CC=C(C)C)cc(C(=O)/C=C/c2cccn2C)c(O)c1CC=C(C)C | inactive |  |  | 11.7% | 33.8% |  | 9.9% |  |  | 
COc1ccc(/C=C/C(=O)c2cc(CC=C(C)C)c(OC)c(CC=C(C)C)c2O)cc1Cl |  |  |  | 31.8% | 26.5% | 11.7% | 31.9% |  |  | 
COc1cc(/C=C/C(=O)c2cc(CC=C(C)C)c(OC)c(CC=C(C)C)c2O)cc(OC)c1OC |  |  | inactive | 15% | 26.2% | 23.6% |  |  |  | 
